The source of these data is the RNAGym collection of RNA variant scans (doi:10.1002/anie.201605470).

To fix the notation:
B1: Osa-1-4 twister ribozyme (parent)
chain: CCGCCUAACACUGCCAAUGCCGGUCCCAAGCCCGGAUAAAAGUGGAGGGGGCGG

Variants of B1 are the subject of this data set. The experiment in a line: self-cleavage, relative activity (ratio to wild type); higher = more cleavage; co-transcriptional. In a few lines: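 A DNA template for a 54-nucleotide Oryza sativa twister ribozyme was synthesised with 97 % wild-type base and 1 % of each other base at the 48 positions downstream of the cleavage site. It was transcribed in vitro for 2 h at 37 °C, allowing co-transcriptional self-cleavage, then reverse-transcribed with a template-switching oligonucleotide, PCR-amplified and deep-sequenced. Cleavage status was scored from reads with or without upstream sequence. Relative activity is fraction cleaved normalised to wild type.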
In the case of CCGCCUAACACUGCCAAUGCGGGUCCCAAGCCCGGAUAAUAGUGGAGGGGGCGG, the self-cleavage came to 0.05.
For CCGCCUAACACUGCCAAUGCAGGUCCCAAGCCCGGAUAAUAGUGGAGGGGGCGG, the self-cleavage was 0.15.
As to CCGCCUAACACUGCCAAUGCUGGUCCCAAGCCCGGAUAAUAGUGGAGGGGGCGG, the self-cleavage is 0.59.
Take CCGCCUAACACUGCCAACGCCGGUCCCAAGCCCGGAUAAUAGUGGAGGGGGCGG: the self-cleavage is 0.71.
With CCGCCUAACACUGCCAAAGCCGGUCCCAAGCCCGGAUAAUAGUGGAGGGGGCGG the figure was 0.77.
As for CCGCCUAACACUGCCAAGGCCGGUCCCAAGCCCGGAUAAUAGUGGAGGGGGCGG, the self-cleavage is 0.64.
Next, CCGCCUAACACUGCCAAUGCCGGUCCCAAGCCCGGAUAAUAGUGGAGGGCGCGG: 0.18; CCGCCUAACACUGCCAAUGCCGGUCCCAAGCCCGGAUAAUAGUGGAGGGAGCGG: 0.43.
Next, CCGCCUAACACUGCCAAUGCCGGUCCCAAGCCCGGAUAAUAGUGGAGGGUGCGG: 0.34; CCGCCUAACACGGCCAAUGCCGGUCCCAAGCCCGGAUAAUAGUGGAGGGGGCGG: 0.36.
As to CCGCCUAACACCGCCAAUGCCGGUCCCAAGCCCGGAUAAUAGUGGAGGGGGCGG, the self-cleavage amounted to 0.19.
With CCGCCUAACACAGCCAAUGCCGGUCCCAAGCCCGGAUAAUAGUGGAGGGGGCGG the figure was 1; with CCGCCUAACACUGCCAAUGCCGGUCCAAAGCCCGGAUAAUAGUGGAGGGGGCGG, 0.09.
As to CCGCCUAACACUGCCAAUGCCGGUCCUAAGCCCGGAUAAUAGUGGAGGGGGCGG, the self-cleavage was 0.1.
With CCGCCUAACACUGCCAAUGCCGGUCCGAAGCCCGGAUAAUAGUGGAGGGGGCGG the figure was 0.06; with CCGCCUAACACUGCCAAUGCCGGUUCCAAGCCCGGAUAAUAGUGGAGGGGGCGG, 0.13.
With CCGCCUAACACUGCCAAUGCCGGUGCCAAGCCCGGAUAAUAGUGGAGGGGGCGG, the self-cleavage worked out at 0.05.
With CCGCCUAACACUGCCAAUGCCGGUACCAAGCCCGGAUAAUAGUGGAGGGGGCGG the figure was 0.06; with CCGCCUAACACUGCCAAUGCCGGUCCCAAGCCCGGACAAUAGUGGAGGGGGCGG, 0.77.
With CCGCCUAACACUGCCAAUGCCGGUCCCAAGCCCGGAAAAUAGUGGAGGGGGCGG the figure was 0.87; with CCGCCUAACACUGCCAAUGCCGGUCCCAAGCCCGGAGAAUAGUGGAGGGGGCGG, 0.94.
With CCGCCUAACACUGCCAAUGCCGGUCCCAAGCCCGGAUAAUAGUGGAAGGGGCGG the figure was 0.09.
Consider CCGCCUAACACUGCCAAUGCCGGUCCCAAGCCCGGAUAAUAGUGGACGGGGCGG, for which the self-cleavage was determined as 0.06.
For the variant CCGCCUAACACUGCCAAUGCCGGUCCCAAGCCCGGAUAAUAGUGGAUGGGGCGG, the self-cleavage turned out to be 0.09.
Regarding CCGCCUAACACUGCCAAUGCCGGUCCCAAGCCCGGAUAAUAGUGGAGGGGGCGU, the self-cleavage came to 0.47.
For CCGCCUAACACUGCCAAUGCCGGUCCCAAGCCCGGAUAAUAGUGGAGGGGGCGA, the self-cleavage came to 0.25.
Next, CCGCCUAACACUGCCAAUGCCGGUCCCAAGCCCGGAUAAUAGUGGAGGGGGCGC: 0.19.
With CCGCCUAACACUGCCAAUGCCGCUCCCAAGCCCGGAUAAUAGUGGAGGGGGCGG the figure was 0.04; with CCGCCUAACACUGCCAAUGCCGUUCCCAAGCCCGGAUAAUAGUGGAGGGGGCGG, 0.05; with CCGCCUAACACUGCCAAUGCCGAUCCCAAGCCCGGAUAAUAGUGGAGGGGGCGG, 0.11.
Next, CCGCCUAACACUGCCAAUGCCGGUCCCAAGCCCGGAUAAUAGGGGAGGGGGCGG: 0.1; CCGCCUAACACUGCCAAUGCCGGUCCCAAGCCCGGAUAAUAGAGGAGGGGGCGG: 0.18; CCGCCUAACACUGCCAAUGCCGGUCCCAAGCCCGGAUAAUAGCGGAGGGGGCGG: 0.13.
With CCGCCUAACACUGCCAAUGCCGGUCCCAAGCCCGGAUAAACGUGGAGGGGGCGG, the self-cleavage is 0.99.
With CCGCCUAACACUGCCAAUGCCGGUCCCAAGCCCGGAUAAUAGUGCAGGGGGCGG the figure was 0.06; with CCGCCUAACACUGCCAAUGCCGGUCCCAAGCCCGGAUAAUAGUGUAGGGGGCGG, 0.07.
As to CCGCCUAACACUGCCAAUGCCGGUCCCAAGCCCGGAUAAUAGUGAAGGGGGCGG, the self-cleavage is 0.07.
Turning to CCGCCUAACACUGCCAAUGGCGGUCCCAAGCCCGGAUAAUAGUGGAGGGGGCGG, the self-cleavage turned out to be 0.07.
On to CCGCCUAACACUGCCAAUGUCGGUCCCAAGCCCGGAUAAUAGUGGAGGGGGCGG, for which the self-cleavage was found to be 0.81.
With CCGCCUAACACUGCCAAUGACGGUCCCAAGCCCGGAUAAUAGUGGAGGGGGCGG the figure was 0.64; with CCGCCUAACACUGCCAAUGCCGGUCCCAAGCACGGAUAAUAGUGGAGGGGGCGG, 0.07.
Next, CCGCCUAACACUGCCAAUGCCGGUCCCAAGCUCGGAUAAUAGUGGAGGGGGCGG: 0.08; CCGCCUAACACUGCCAAUGCCGGUCCCAAGCGCGGAUAAUAGUGGAGGGGGCGG: 0.07; CCGCCUAACACUGCCAAUGCCGGUCCCAACCCCGGAUAAUAGUGGAGGGGGCGG: 0.04.
Take CCGCCUAACACUGCCAAUGCCGGUCCCAAACCCGGAUAAUAGUGGAGGGGGCGG: the self-cleavage is 0.03.
With CCGCCUAACACUGCCAAUGCCGGUCCCAAUCCCGGAUAAUAGUGGAGGGGGCGG the figure was 0.03.
With CCGCCUAACACUGCCAAUGCCGGGCCCAAGCCCGGAUAAUAGUGGAGGGGGCGG the figure was 0.03; with CCGCCUAACACUGCCAAUGCCGGCCCCAAGCCCGGAUAAUAGUGGAGGGGGCGG, 0.09.
